Bioassay records: PubChem BioAssay, The Scripps Research Institute Molecular Screening Center
NPY1 pot ag: NPY-Y1 receptor potentiators or agonists, primary screen, cell-based; Neuropeptide Y receptor type 1 (Homo sapiens), P25929; NPY-Y1 expressing cells, potentiator/agonist activation; activation, % at 3.6 µM; hit rate 0.37% among 220,000; in the data active = activation above about 33%, passing the limit was not always enough;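 note: cells stimulated with NPY at EC10 then isoproterenol at EC100; 0% = low agonist plus stimulus and 100% = saturating agonist plus stimulus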
S1P4 ag: S1P4 receptor agonists, primary screen, cell-based | Sphingosine 1-phosphate receptor 4 (Homo sapiens), O95977 | S1P4-expressing cell line, agonist reporter assay | activation, % at 4.98 µM | hit rate 0.35% among 220,000; in the data active = activation above about 11%;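 note: 0% = DMSO vehicle and 100% = reference agonist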
NPY-Y2 PAM-ag: NPY-Y2 potentiators or agonists, primary screen, cell-based; Neuropeptide Y receptor type 2 (Homo sapiens), P49146; cells expressing NPY-Y2, potentiator/agonist read-out; activation, % at 3.6 µM; hit rate 0.45% among 220,000; in the data active = activation above about 27%;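 note: cells stimulated with NPY near EC25 plus isoproterenol at EC100; 0% = vehicle plus submaximal agonist and 100% = vehicle plus saturating agonist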
Target sequence (P49146 whole entry, looked up): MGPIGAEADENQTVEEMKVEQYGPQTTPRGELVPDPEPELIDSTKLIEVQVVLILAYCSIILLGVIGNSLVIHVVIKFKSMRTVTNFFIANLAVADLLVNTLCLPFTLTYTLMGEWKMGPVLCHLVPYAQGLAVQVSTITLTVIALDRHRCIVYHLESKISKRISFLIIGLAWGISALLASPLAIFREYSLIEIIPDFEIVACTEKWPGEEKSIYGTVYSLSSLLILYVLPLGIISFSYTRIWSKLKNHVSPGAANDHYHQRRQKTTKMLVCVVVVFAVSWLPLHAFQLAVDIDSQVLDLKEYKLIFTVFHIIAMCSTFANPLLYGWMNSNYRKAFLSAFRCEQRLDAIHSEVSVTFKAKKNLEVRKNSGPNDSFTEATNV
NPY Y1 blocker: NPY-Y1 receptor antagonists, primary screen, cell-based; Neuropeptide Y receptor type 1 (Homo sapiens), P25929; HEK293-CNG Y1 cells, membrane potential fluorescence; NPY at EC95, then isoproterenol; inhibition, % at 3.6 µM; hit rate 1% among 200,000;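 active = inhibition above the campaign mean inhibition of all tested compounds plus 3 SD, cut at about 20% in these data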;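 note: 0% = DMSO wells given NPY plus isoproterenol and 100% = isoproterenol alone without NPY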
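Test system – HEK293 Y1/CNG channel cell line · Also added – NPY agonist 25 nM, then isoproterenol 1 µM plus Ro 20-1724 25 µM · Compound dosing – one concentration, 3.6 µM, in 0.4% DMSO · Schedule – compound incubation 1 h at room temperature, readout 45 min post-stimulation · Technique – fluorescence, membrane potential probe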
NPY Y2 blocker: NPY-Y2 receptor antagonists, primary screen, cell-based; inhibition, % at 2.7 µM; AID 793, 2007; hit rate 0.99% among 140,000; NPY-Y2 expressing cells, antagonist mode; Neuropeptide Y receptor type 2 (Homo sapiens), P49146; in the data active = inhibition above about 17%;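 note: 0% = vehicle with agonist challenge and 100% = reference antagonist with challenge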
S1P4 antag: S1P4 receptor antagonists, primary screen, cell-based | Sphingosine 1-phosphate receptor 4 (Homo sapiens), O95977 | S1P4-expressing cells, antagonist mode, reporter read-out | inhibition, % at 4.98 µM | hit rate 0.26% among 220,000; in the data active = inhibition above about 29%;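 note: 0% = wells stimulated with agonist and 100% = vehicle wells without agonist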
S1P4 ag conf: S1P4 receptor agonists, retest, confirmation, cell-based, high throughput. activation, % at 4.98 µM. shares compounds with S1P4 ag. hit rate 7% among 740. S1P4 agonist cell-based reporter assay. AID 1523, 2009; in the data active = activation above about 12%;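 note: 0% = vehicle and 100% = full reference agonist response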
S1P1 agonist: S1P1 receptor agonists, human, counter-screen for S1P4 agonist project, cell-based. S1P1 agonist cell-based assay, activation. activation, % at 4.98 µM. shares compounds with S1P4 ag. hit rate 4% among 740; in the data active = activation above about 21%;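 note: 0% = vehicle wells and 100% = reference agonist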
The depositor's hits bear a star; . = no result shown. An excerpt weighted towards active compounds, which were near 2.4% of everything screened.

SMILES	NPY1 pot ag	S1P4 ag	NPY-Y2 PAM-ag	NPY Y1 blocker	NPY Y2 blocker	S1P4 antag	S1P4 ag conf	S1P1 agonist
N=c1oc2cc(O)ccc2cc1C(=O)Nc1nc2ccccc2s1	-34.3	91.6*	-7.7	2.6	1.4	-75.6	80.0*	128.6*
CS(=O)(=O)NCc1nnc(SCc2ccccc2C(F)(F)F)o1	13.6	1.6	-0.3	10.4	3.6	-7.5	.	.
CN(Cc1ccc(F)cc1)C(=O)c1cccc(OC2CCN(C3CCCC3)CC2)c1	-1.4	-0.6	-4.7	7.0	.	2.3	.	.
COc1ccc(C2NC(=O)C(C#N)=C(S)N2c2ccc(C)cc2)cc1OC (configuration not stated)	17.0	0.1	17.0	-1.8	.	8.8	.	.
O=C(NCc1cccs1)c1ccc(N2CCCC2=O)cc1	-3.8	-1.8	-9.0	8.0	-0.5	-14.3	.	.
COc1ccc(C2CC(c3ccc(Br)cc3)=NN2C(=O)c2cccnc2)cc1 (configuration not stated)	-19.1	12.2*	-16.5	0.5	7.4	-16.8	-0.5	2.4
CCOc1ccc(NC(=O)Nc2cccn(Cc3ccccc3)c2=O)cc1	-4.9	38.0*	-1.5	1.6	.	-10.0	-0.9	-0.2
Cc1ccn2cc(CCNS(=O)(=O)c3ccc4c(c3)CCCC4)nc2c1	-9.3	-0.2	-11.5	4.4	4.5	12.8	.	.
COCCNC(=O)/C(C#N)=c1\s/c(=C\c2ccccc2OC(F)F)c(=O)n1Cc1ccccc1	20.9	12.4*	1.0	3.8	.	-9.5	-2.4	3.2
Cc1cccc(N=c2oc3cc(O)ccc3cc2C(N)=O)c1	2.3	48.1*	8.0	2.1	4.4	-51.8	4.6	12.7
CN1C(=O)N(c2cccc3ccccc23)C(n2cncn2)C1(C)C (configuration not stated)	-4.6	1.7	5.7	-2.4	-1.2	5.1	.	.
CCOC(=O)c1ccc2c(c1)C(=O)N(C1CCCCC1)C2=O	-7.0	24.6*	3.4	2.4	1.8	-16.7	-1.9	4.0
CC1CCCCN1C(=O)COc1ccccc1F (configuration not stated)	5.7	12.7*	-7.8	1.5	.	-31.1	-0.4	-0.4
N#C/C(=C/N1CCOCC1)c1ccccc1	-2.3	-1.7	-4.0	5.8	1.1	-10.6	.	.
COc1cc(C(F)(F)F)c(C(=O)N(C)Cc2ccc(Cl)c(Cl)c2)cn1	12.8	14.7*	3.1	.	.	2.4	-1.7	-1.5
O=C(COC(=O)CCSc1ccccc1)Nc1ccc(F)cc1Cl	-15.8	31.0*	-12.0	6.9	11.0	-13.4	-2.4	-0.7
O=C(CN(c1ccc(F)cc1)S(=O)(=O)c1ccc2c(c1)OCCO2)NCc1ccccc1	-10.6	2.5	1.4	4.8	2.4	3.4	.	.
Cc1cc2cc3c(cc2nc1SCC(=O)O)CCC3	-10.6	42.7*	-7.1	-1.0	.	2.3	-0.9	-5.4
COc1cccc(Oc2ccc(C(F)(F)F)cc2N)c1	-17.0	1.2	-0.8	2.4	3.2	-20.1	.	.
CCCCn1c(-c2csc3c2CCCC3)n[nH]c1=S	2.0	1.4	9.8	1.9	5.7	-11.1	.	.
COc1ccc(-n2cc(CN[C@H]3CCCCNC3=O)c(-c3cccc(F)c3)n2)cc1	9.9	0.3	-26.7	.	.	1.7	.	.
O=C(Nc1ccccc1N1CCCCC1)c1ccccc1F	-11.9	2.1	2.2	8.6	5.5	-21.8	.	.
COc1ccc(CCN2C(=O)CC(NCc3ccc4c(c3)OCO4)C2=O)cc1OC (configuration not stated)	-33.2	18.9*	-4.2	4.5	8.2	-2.5	-3.0	0.3
Cc1cccc(OCC(O)Cn2c(=N)n(Cc3ccccc3)c3ccccc32)c1 (configuration not stated)	-29.3	-0.4	-43.0	.	.	27.1	.	.
O=C(Cn1cnc2ccccc21)N1CCN(S(=O)(=O)c2ccccc2)CC1	0.1	15.1*	-2.2	1.0	.	-13.4	-2.1	-1.9
SMILES	NPY1 pot ag	S1P4 ag	NPY-Y2 PAM-ag	NPY Y1 blocker	NPY Y2 blocker	S1P4 antag	S1P4 ag conf	S1P1 agonist
COc1cccc(N=c2oc3cc(O)ccc3cc2C(=O)NCC2CCCO2)c1 (configuration not stated)	-0.7	16.9*	-7.4	17.4	.	-31.1	2.8	0.6
CCC(C)c1ccccc1NC(=O)COC(=O)c1ccc2c(c1)S(=O)(=O)c1ccccc1C2=O (configuration not stated)	5.4	-0.3	11.0	-1.4	3.3	-21.6	.	.
Cn1c(=O)[nH]c(=O)c2c1nc1n2CCS1	-8.2	5.5	6.8	2.2	.	-6.0	.	.
Cc1c(N(C)C)nc2ccccc2c1N	4.0	-1.6	2.8	5.3	3.2	-0.1	.	.
CC(Oc1ccccc1)C(=O)OCC(=O)NC(=O)NCc1ccco1 (configuration not stated)	14.5	0.4	3.6	3.1	3.2	-7.0	.	.
CCOC(=O)c1c(NC(=O)COc2ncnc3ccccc23)sc(C)c1C	-0.6	1.5	14.2	-3.8	0.3	2.8	.	.
NC(=S)N/N=C/c1coc2ccc(F)cc2c1=O	-4.3	36.4*	-2.5	.	.	-0.7	-0.9	1.3
CCOC(=O)c1cc2c(=O)n3ccccc3nc2n(CCCOC)c1=NC(=O)C(C)(C)C	29.6	15.6*	-24.7	3.6	-0.5	-14.0	2.2	5.5
CC(=O)C1=C(C)NC(SCC(=O)c2ccc(Cl)cc2Cl)=C(C#N)C1c1ccco1 (configuration not stated)	10.6	23.6*	3.5	-4.7	1.6	-30.5	25.9*	-8.0
COc1ccc2[nH]c(C)c(CCN3C(=O)C4CC=CCC4C3=O)c2c1 (configuration not stated)	0.4	-0.4	-3.2	-2.5	1.7	-9.9	.	.
Cc1ccc(-n2c(SCC(=O)N3CC(=O)Nc4ccccc43)nc3ccccc3c2=O)cc1	25.0	26.7*	2.3	-1.7	2.8	1.5	-2.4	-7.9
CS(=O)(=O)c1ccc(C(=O)OCC(=O)NC23CC4CC(CC(C4)C2)C3)cc1[N+](=O)[O-]	23.7	-0.7	24.4	1.6	1.1	5.5	.	.
O=C(N/N=C1\CCCc2oc(C(=O)O)cc21)c1ccccc1	6.7	1.1	3.9	-1.0	.	-10.2	.	.
Cc1csc(NC(=O)CCc2c(C)nc3cc(-c4ccc(Cl)cc4)nn3c2C)n1	-36.2	196.3*	1.1	1.1	-1.5	2.4	-0.4	1.0
CCOC(=O)CN1C(=O)C(C)(C)Oc2ccc(C(=O)NC(C)(C)CC)cc21	2.2	27.9*	-17.8	6.7	3.3	-12.5	-1.6	3.3
O=C(N[C@@H](Cc1ccccc1)C(=O)OCc1ccccc1)c1nc[nH]c1C(=O)NCc1ccccc1	13.0	20.1*	30.6	-5.2	.	5.0	31.9*	0.6
CCC/C=N/Nc1nc2ccccc2s1	11.2	64.3*	4.0	-1.5	.	5.3	-0.9	-1.3
